In experiment [1] the target is T1, Amyloid-beta precursor protein (Homo sapiens, UniProt P05067). The experiment can be described thus: Inhibition of amyloid beta (1 to 42) (unknown origin) oligomer dissociation after 16 to 18 hrs by ELISA. The method in brief: (§1)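 Disaggregated biotinyl-Aβ(1-42) was diluted in PBS (pH 7.5) to 33.7 nM monomer to preform oligomers. Oligomers (16.8 nM, in PBS + 0.3% Tween 20) were combined with PBS containing the compound and 1% DMSO. The mixture was shaken at 150 rpm at room temperature for 16-18 h. Remaining oligomers were captured on NeutrAvidin and measured by SA-HRP/TMB at OD450.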
In general terms: An ELISA detects its analyte on a solid surface through an enzyme-linked reagent.

Experiment [2] deals with T1, Amyloid-beta precursor protein. The experiment can be described thus: Inhibition of amyloid beta (1 to 42) (unknown origin) oligomer dissociation at 50 uM after 16 to 18 hrs by ELISA. The gist of the method:
as §1

Experiment [3] has the same target. Briefly: Inhibition of amyloid beta ((1 to 42) (unknown origin) oligomer assembly after 30 mins by biotinyl-streptavidin assay. The gist of the method: (§2)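 Biotinyl-Aβ(1-42) was dried from HFIP, disaggregated with TFA for 10 min at room temperature, and taken up in DMSO (500 nM). Monomer was mixed into PBS containing the compound and 1% DMSO at ambient temperature. After 30 min, 0.3% Tween 20 stopped assembly. Oligomers were captured on NeutrAvidin, detected with SA-HRP and TMB, and read at OD450. Solvent control = 100%.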

Experiment [4] shares this target. The experiment can be described thus: Inhibition of amyloid beta (1 to 42) (unknown origin) oligomer assembly at 50 uM after 30 mins by biotinyl-streptavidin assay. The method in brief: as §2
The target in the next experiment is Acetylcholinesterase (Homo sapiens, UniProt P22303). The experiment can be described thus: Inhibition of AChE (unknown origin) by Ellman method. Background: DTNB colorimetry detects thiols as they appear.
Experiment [5] has as its target T1, Amyloid-beta precursor protein. Briefly: Inhibition of amyloid beta (1 to 40) (unknown origin) fibril formation assessed as shorter assemblies at 10 uM after 6 days by atomic force microscopy relative to control.
The next experiment deals with Cholinesterase (Homo sapiens, UniProt P06276). The experiment can be described thus: Inhibition of BuChE (unknown origin) by Ellman method. The method in brief: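 Equine serum BuChE in 0.1 M phosphate buffer pH 8 with 0.34 mM DTNB, 0.02 unit/mL enzyme and 0.55 mM S-butyrylthiocholine chloride. Inhibitor concentration dependence over 0–50 μM. Percent inhibition versus no-inhibitor control used to derive IC50.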

Calls of active or inactive are those of the source. The calls are words filed in the database; no cut-off is given here.

T1 sequence (P05067 whole entry): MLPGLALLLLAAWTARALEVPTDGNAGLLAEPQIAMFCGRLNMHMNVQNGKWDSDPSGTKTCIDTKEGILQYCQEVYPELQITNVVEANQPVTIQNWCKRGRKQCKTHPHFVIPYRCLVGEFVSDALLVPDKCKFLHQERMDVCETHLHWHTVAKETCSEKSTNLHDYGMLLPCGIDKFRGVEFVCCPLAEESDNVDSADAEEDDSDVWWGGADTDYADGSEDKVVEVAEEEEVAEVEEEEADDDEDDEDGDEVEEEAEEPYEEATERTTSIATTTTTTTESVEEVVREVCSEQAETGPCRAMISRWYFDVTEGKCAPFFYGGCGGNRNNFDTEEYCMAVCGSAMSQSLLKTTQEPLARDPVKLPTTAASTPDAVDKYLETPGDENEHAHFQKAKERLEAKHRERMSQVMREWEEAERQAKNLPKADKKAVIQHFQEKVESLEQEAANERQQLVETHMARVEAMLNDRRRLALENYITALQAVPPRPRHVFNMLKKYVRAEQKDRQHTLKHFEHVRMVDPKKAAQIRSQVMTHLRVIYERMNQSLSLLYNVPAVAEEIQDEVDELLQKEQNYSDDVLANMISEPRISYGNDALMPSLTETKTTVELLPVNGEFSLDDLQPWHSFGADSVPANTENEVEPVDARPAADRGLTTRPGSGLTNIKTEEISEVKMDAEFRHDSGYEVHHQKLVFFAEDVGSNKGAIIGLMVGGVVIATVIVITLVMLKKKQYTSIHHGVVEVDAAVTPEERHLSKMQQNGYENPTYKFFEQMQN
Acetylcholinesterase, sequence (P22303 whole entry): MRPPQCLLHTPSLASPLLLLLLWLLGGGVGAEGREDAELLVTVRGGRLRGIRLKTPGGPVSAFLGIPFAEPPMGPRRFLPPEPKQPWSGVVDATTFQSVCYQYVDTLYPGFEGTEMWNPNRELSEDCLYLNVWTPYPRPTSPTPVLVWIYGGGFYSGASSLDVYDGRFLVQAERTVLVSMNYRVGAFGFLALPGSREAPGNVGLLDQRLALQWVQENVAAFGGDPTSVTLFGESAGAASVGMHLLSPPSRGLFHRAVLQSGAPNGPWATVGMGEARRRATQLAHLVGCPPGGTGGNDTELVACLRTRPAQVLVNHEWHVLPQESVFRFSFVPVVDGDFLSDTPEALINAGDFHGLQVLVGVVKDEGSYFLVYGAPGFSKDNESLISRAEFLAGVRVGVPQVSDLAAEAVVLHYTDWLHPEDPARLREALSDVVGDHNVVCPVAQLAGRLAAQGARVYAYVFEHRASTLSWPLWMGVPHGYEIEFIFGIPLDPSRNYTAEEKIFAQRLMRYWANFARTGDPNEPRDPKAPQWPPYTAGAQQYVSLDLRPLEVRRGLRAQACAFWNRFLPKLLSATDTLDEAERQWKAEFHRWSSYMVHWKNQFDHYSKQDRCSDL
Cholinesterase, sequence (P06276 whole entry): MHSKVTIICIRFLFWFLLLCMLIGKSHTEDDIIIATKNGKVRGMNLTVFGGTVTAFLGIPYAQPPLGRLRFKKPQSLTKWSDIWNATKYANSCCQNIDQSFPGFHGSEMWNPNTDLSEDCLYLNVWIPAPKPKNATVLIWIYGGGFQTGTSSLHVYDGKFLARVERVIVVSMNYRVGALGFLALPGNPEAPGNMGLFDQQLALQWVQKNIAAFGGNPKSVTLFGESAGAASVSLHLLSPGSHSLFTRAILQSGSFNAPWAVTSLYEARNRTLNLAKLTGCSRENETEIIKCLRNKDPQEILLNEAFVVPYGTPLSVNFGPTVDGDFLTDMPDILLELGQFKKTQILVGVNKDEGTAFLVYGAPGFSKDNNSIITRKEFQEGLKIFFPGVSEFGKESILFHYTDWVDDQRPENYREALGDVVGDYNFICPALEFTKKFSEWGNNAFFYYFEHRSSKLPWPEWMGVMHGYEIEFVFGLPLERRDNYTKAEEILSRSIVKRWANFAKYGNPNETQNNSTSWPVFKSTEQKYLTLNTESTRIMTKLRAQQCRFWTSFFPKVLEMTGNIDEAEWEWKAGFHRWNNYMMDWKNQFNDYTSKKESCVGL

The term IC50 denotes the concentration that gives 50% inhibition. A low value points to higher potency. As a reminder, the inhibition is how much of the control response was suppressed. As to `COc1ccc2cc(C(=O)CN3CCN(c4ncccn4)CC3)c(=O)oc2c1`, the results for the IC50 in experiment [1] and in experiment [3] were 4 µM and 1 µM, respectively. Further, the inhibition in experiment [2] is < 95%; in experiment [4], > 65%.
As to `COc1ccc2cc(C(=O)CN3CCN(c4ccccc4)CC3)c(=O)oc2c1`, the IC50 in experiment [1] worked out at 6.5 µM; in experiment [3], 21 µM. In addition, the inhibition in experiment [2] was < 95%; in experiment [4], > 65%.
Take `COc1ccc2cc(C(=O)CN3CCC(c4ccccc4)CC3)c(=O)oc2c1`: the IC50 was found to be 29 µM in experiment [1] and 14 µM in experiment [3]. Besides, the inhibition is < 95% in experiment [2] and > 65% in experiment [4].
Regarding `COc1ccc2cc(C(=O)CN3CCN(Cc4ccccc4)CC3)c(=O)oc2c1`, the IC50 against Acetylcholinesterase came to 1.76 µM; in experiment [3] it was 36 µM. Further, the values for the inhibition in experiment [2] and in experiment [4] were < 95% and > 65%, respectively. Moreover, the inhibition entry in experiment [5] is “Active”.
Molecule `CCN(CC)Cc1cccc(C(=O)/C=C/c2ccc(-c3ccccc3)cc2)c1` returned an IC50 against Cholinesterase of 8.27 µM.
Take `COc1ccc2cc(C(=O)CN3CCC(Cc4ccccc4)CC3)c(=O)oc2c1`: the inhibition is < 95% in experiment [2] and > 65% in experiment [4]. Moreover, in experiment [3], half-maximal inhibition (IC50) was put at 36 µM.
Take `COc1ccc2cc(C(=O)CN3CCN(c4ccccn4)CC3)c(=O)oc2c1`: the inhibition in experiment [2] is < 95%; in experiment [4] it was > 65%.
As for `COc1ccc2cc(C(=O)CN3CCOCC3)c(=O)oc2c1`, the values for the IC50 in experiment [1] and in experiment [3] were 5 µM and 29 µM, respectively. For the same molecule, the inhibition in experiment [2] was < 95%; in experiment [4], > 65%.

The values are drawn from ChEMBL document CHEMBL2380294, “Design, synthesis and biological activity of multifunctional α,β-unsaturated carbonyl scaffolds for Alzheimer's disease” (Bioorg Med Chem Lett, 2013).
